For one data set, the system named is HT-29. Put plainly: Growth inhibition of human HT-29 cells assessed as cell growth at 10 uM incubated for 48 hrs by sulforhodamine B assay relative to control. Conditions: HT-29, 48 h, read-out: Activity. The data set is classed as functional. A digest of the protocol: (§1)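 Run in the standard NCI 60-cell-line screen. Cells were exposed to drug for two days, and the read-out was sulforhodamine B staining. Compound was tested at a single final concentration of 10 µM in every line, and results are reported as growth percent.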

Data set [1] is described as follows: Growth inhibition of human SF268 cells assessed as cell growth at 10 uM incubated for 48 hrs by sulforhodamine B assay relative to control. The data set is classed as functional. To be noted: SF-268, 48 h, read-out: Activity. Summed up:
as §1

Data set [2] can be described thus: Growth inhibition of human MOLT4 cells incubated for 48 hrs by sulforhodamine B assay. To be noted: MOLT-4, 48 h; for TGI: read-out: pTGI (converted). The data set is classed as functional. Summed up:
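NCI 60-cell-line panel, standard protocol. Cells exposed to compound for two days, growth read by sulforhodamine B staining. Tested at five 10-fold dilutions, top concentration 100 µM, to give dose-response curves.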

The nature of data set [3]: AUClast in mouse at 20 mg/kg, po administered through gavage up to 8 hrs by LC-MS/MS analysis. The data set is classed as ADME, organism-based. On the set-up: time < 8 hr, dose 20 mg/kg, route oral. To be noted: in vivo. Summed up:
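Mice received 20 mg/kg by oral gavage as a 20 mg/mL solution in Labrasol. Two mice were sacrificed at each of 5 min, 15 min, 1 h, 4 h and 8 h, ten mice in total. Plasma was precipitated with acetonitrile containing lorazepam internal standard and analysed by C18 UPLC-MS/MS, calibrated over 5-500 ng/mL. AUClast was calculated from these time points.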

For data set [4], the target named is Protein kinase C (PKC) (Homo sapiens) (UniProt O94806+P41743+P17252+P05129+Q05655+P05771+Q05513+Q02156+P24723+Q15139+Q04759). The data set is described as follows: Activation of PKC in human 786-0 cells at 1 uM. The data set is classed as cell-based.
Data set [5] relates to EKVX. Put plainly: Growth inhibition of human EKVX cells assessed as cell growth at 10 uM incubated for 48 hrs by sulforhodamine B assay relative to control. The data set is classed as functional. Conditions: read-out: Activity. A digest of the protocol:
as §1
A general note: Sulforhodamine B stains cellular protein and so reports cell mass.

Data set [6] deals with EKVX. Put plainly: Growth inhibition of human EKVX cells incubated for 48 hrs by sulforhodamine B assay. The data set is classed as functional. Summed up: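 Run in the NCI 60-cell-line protocol, with 2-day drug exposure and sulforhodamine B read-out. Dose-response testing used five 10-fold dilutions starting from a high concentration of 100 µM.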
Data set [7] is described as follows: Toxicity in po dosed mouse administered through gavage. The data set is classed as organism-based. To be noted: in vivo.
Data set [8] is described as follows: Plasma concentration in mouse at 100 mg/kg, po administered through gavage after 30 mins by LC-MS/MS analysis. The data set is classed as ADME, organism-based. Summed up: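 Oral gavage to mice in Labrasol vehicle (compound dissolved directly at 20 mg/mL); dose groups 5, 10, 50 and 100 mg/kg. Plasma sampled 30 min after dosing. Analysis by HPLC-MS/MS: acetonitrile protein precipitation with lorazepam internal standard, C18 UPLC column, calibration range 5-500 ng/mL.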

The nature of data set [9]: Plasma concentration in mouse at 20 mg/kg, po administered through gavage after 0.083 hrs by LC-MS/MS analysis. The data set is classed as ADME, organism-based. A digest of the protocol:
(§2)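 Ten mice given 20 mg/kg by oral gavage in Labrasol (20 mg/mL solution). Two mice sacrificed at each of 5 min, 15 min, 1 h, 4 h and 8 h. Plasma measured by LC-MS/MS after acetonitrile precipitation with lorazepam internal standard on a C18 UPLC column (calibration 5-500 ng/mL). Mean of two animals per time point.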

The nature of data set [10]: Plasma concentration in mouse at 20 mg/kg, po administered through gavage after 0.25 hrs by LC-MS/MS analysis. The data set is classed as ADME, organism-based. A digest of the protocol: as §2
Data set [11] in a line: Plasma concentration in mouse at 20 mg/kg, po administered through gavage after 1 hr by LC-MS/MS analysis. The data set is classed as ADME, organism-based. A digest of the protocol: as §2
Data set [12] in a line: Plasma concentration in mouse at 20 mg/kg, po administered through gavage after 4 hrs by LC-MS/MS analysis. The data set is classed as ADME, organism-based. A digest of the protocol:
as §2

A short description of data set [13]: Plasma concentration in mouse at 20 mg/kg, po administered through gavage after 8 hrs by LC-MS/MS analysis. The data set is classed as ADME, organism-based. Summed up:
as §2

Active and inactive are the calls of the source. The calls are words filed in the database; no cut-off is given here. Where only a bound is given, the exact number is not on record here.

As usually defined, the GI50 is the concentration that inhibits growth by half. Broadly, the LC50 is the concentration that kills 50% of the test population. Lower therefore signals a more lethal substance. In general, AUC(0-t) refers to exposure summed from dosing to a finite time, without extrapolation to infinity. The low end stands for low exposure, the high end for high exposure.

For `C/C(=C\C(=O)O[C@H]1[C@@H]2[C@H](C)CC[C@H]2[C@]2(C)O[C@@]1(C(C)C)C[C@H]2NC(=O)CO)c1ccccc1`, the growth at 10 µM in the data set with HT-29 was 98.7%. Further, the growth at 10 µM in data set [1] worked out at 106%. Moreover, in data set [2], it took 25.7 µM to inhibit growth by half (GI50), the LC50 is above 100 µM and the TGI is 81.3 µM.

Regarding `CC(C)[C@@]12C[C@@H](NC(=O)CO)[C@@](C)(O1)[C@@H]1CC[C@@H](C)[C@H]1[C@@H]2OC(=O)c1ccc2ccccc2c1`, the growth at 10 µM in the data set on HT-29 turned out to be 93.7%. The growth at 10 µM in data set [1] was 79%. Also, in [2], halving of growth (GI50) required 18.6 µM, the LC50 is 89.1 µM and the TGI is 40.7 µM.

As to `CC(C)[C@@]12C[C@@H](NC(=O)CO)[C@@](C)(O1)[C@@H]1CC[C@@H](C)[C@H]1[C@@H]2OC(=O)/C=C/C1CCCCC1`, the growth at 10 µM in the data set with HT-29 is 97.4%. In addition, the growth at 10 µM in data set [1] amounted to 106%. For the same compound, in data set [2], the GI50 was above 44.7 µM, the LC50 is above 44.7 µM and the TGI is above 44.7 µM.

In data set [3], `CC(C)[C@@]12C[C@@H](NC(=O)CO)[C@@](C)(O1)[C@@H]1CC[C@@H](C)[C@H]1[C@@H]2OC(=O)/C=C/c1ccccc1` registered an AUC(0-t) at 8 h of 524 ng·h/mL. In addition, in data set [4], the outcome was inactive. Also, the growth at 10 µM in the data set on HT-29 worked out at 93%; in data set [1], 84.4%; with EKVX [5], 69%. In addition, the GI50 in data set [2] is 15.8 µM; with EKVX [6] it was 11.2 µM. The compound further gave an LC50 in [2] above 50.1 µM. For the same compound, the TGI (in [2]; with EKVX [6] (read-out: pTGI)) was above 50.1 µM each time. Besides, the CC50 with EKVX [6] (read-out: pLC50 (the source's name) (converted)) was above 50.1 µM. This compound also yielded an MTD in data set [7] of 50 mg/kg. The same compound registered a concentration at 0.5 h in data set [8] of at most 700 ng/mL. Also, in [9], the concentration at 0.083 h was determined as 10 ng/mL. Moreover, in data set [10], the concentration at 0.25 h is 40.7 ng/mL. The compound further returned a concentration at 1 h in data set [11] of 73.2 ng/mL. Besides, in data set [12], the concentration at 4 h stood at 59 ng/mL. The concentration at 8 h in data set [13] was 67.8 ng/mL.

`CC(C)[C@@]12C[C@@H](NC(=O)CF)[C@@](C)(O1)[C@@H]1CC[C@@H](C)[C@H]1[C@@H]2OC(=O)/C=C/c1ccccc1`: the growth at 10 µM in the data set on HT-29 amounted to 109%; in data set [1], 97.7%.

The record behind these values is ChEMBL document CHEMBL3804761, “Synthesis of a stable and orally bioavailable englerin analogue” (Bioorg Med Chem Lett, 2016).
